The values below come from ChEMBL document CHEMBL4145656, “Additional Insights into Hypericum perforatum Content: Isolation, Total Synthesis, and Absolute Configuration of Hyperbiphenyls A and B from Immunomodulatory Root Extracts” (J Nat Prod, 2018).

Series [1] deals with HUVEC. In words: Immunomodulatory activity in HUVEC assessed as inhibition of IFNgamma-induced HLA-DR expression at 10 uM pretreated for 1 hr followed by IFNgamma stimulation and measured after 48 hrs by immunostaining based flow cytometry relative to control. It counts as functional. Put shortly: (§1)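 Endothelial cells were stimulated with IFNγ to upregulate MHC class II and HLA-E in the presence of test agent at 10 μM. Surface expression was measured by flow cytometry.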
In general terms: Flow cytometry measures light scatter and fluorescence of single cells or particles in a stream.

The test system of series [2] is HUVEC. Briefly: Immunomodulatory activity in HUVEC assessed as inhibition of IFNgamma-induced MHC-1 expression at 10 uM pretreated for 1 hr followed by IFNgamma stimulation and measured after 48 hrs by immunostaining based flow cytometry relative to control. Type of series: functional. Put shortly: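 Cultured vascular endothelial cells were stimulated with IFNγ to upregulate MHC molecules (MHC class I, class II, HLA-E) in the presence of the test compound at 10 μM. Surface expression of MHC was then quantified by flow cytometry.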

The test system of series [3] is HUVEC. In words: Immunomodulatory activity in HUVEC assessed as inhibition of IFNgamma-induced HLA-E expression at 10 uM pretreated for 1 hr followed by IFNgamma stimulation and measured after 48 hrs by immunostaining based flow cytometry relative to control. Type of series: functional. In outline: as §1
Series [4] concerns HUVEC. Briefly: Immunomodulatory activity in HUVEC assessed as inhibition of IFNgamma-induced MICA expression at 10 uM pretreated for 1 hr followed by IFNgamma stimulation and measured after 48 hrs by immunostaining based flow cytometry relative to control. Type of series: functional.
For series [5], the system named is HUVEC. Briefly: Immunomodulatory activity in HUVEC assessed as inhibition of TNFalpha-induced VCAM1 expression at 5 to 50 uM measured by ELISA relative to control. Type of series: functional, Homo sapiens. In outline:
(§2)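 Cell-based ELISA on cultured vascular endothelial cells quantifying surface molecules. Cells were stimulated with TNF to induce VCAM-1 and MICA, or with IFNγ to induce MHC class I. Test agents were present at 5, 25 and 50 μM.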

The test system of series [6] is HUVEC. Briefly: Immunomodulatory activity in HUVEC assessed as inhibition of IFNgamma-induced MHC1 expression at 5 to 50 uM measured by ELISA relative to control. It counts as functional, Homo sapiens. In outline:
as §2

For series [7], the system named is HUVEC. In words: Reduction in basal MICA expression in HUVEC at 10 uM measured after 1 hr by immunostaining based flow cytometry. Type of series: ADME, cell-based. Also noted: scale not given: the % may be the effect or the level left. Particulars: human.
For series [8], the system named is HUVEC. Briefly: Effect on HLA-DR expression in HUVEC at 10 uM measured after 1 hr by immunostaining based flow cytometry. Type of series: ADME, cell-based. Conditions: human.
Series [9] deals with HUVEC. In words: Immunomodulatory activity in HUVEC assessed as inhibition of TNFalpha-induced MICA expression at 5 to 50 uM measured by ELISA relative to control. It counts as functional, Homo sapiens. Put shortly:
as §2
Background: An ELISA detects its analyte on a solid surface through an enzyme-linked reagent.

In series [10] the test system is HUVEC. Briefly: Effect on MHC-1 expression in HUVEC at 10 uM measured after 1 hr by immunostaining based flow cytometry. Conditions: human. It counts as ADME, cell-based.
Series [11] has as its system HUVEC. Briefly: Effect on HLA-E expression in HUVEC at 10 uM measured after 1 hr by immunostaining based flow cytometry. Type of series: ADME, cell-based. Conditions: human.

Calls of active or inactive are those of the source. The rule behind the calls is not given here. Bounds are passed on as bounds.

For the molecule `COc1cc(-c2ccccc2)cc2c1C[C@H](O)C(C)(C)O2`, the outcome with HUVEC [1] (Homo sapiens), in the series with HUVEC [2] (Homo sapiens), in the series on HUVEC [3] (Homo sapiens) and with HUVEC [4] (Homo sapiens) was inactive.

`COc1cc2oc3cc(O)cc(O)c3c(=O)c2c2c1OC(C)(C)C=C2`: the result in the series on HUVEC [1] (Homo sapiens), in the series with HUVEC [2] (Homo sapiens), in the series on HUVEC [3] (Homo sapiens) and in the series on HUVEC [4] (Homo sapiens) was inactive.

For the molecule `COc1c(O)ccc2c(=O)c3c(O)cc4c(c3oc12)C(C)(C)C(C)O4` (configuration not stated), the entries for the “inhibition (INH)” value in the series with HUVEC [5], in the series on HUVEC [6] and in the series on HUVEC [9] were above 50%, 10 - 25% and below 10%, respectively. In addition, the Activity in the series with HUVEC [1] is given as 25%; with HUVEC [7] it was 25%; with HUVEC [8] it was “Non-Toxic”; with HUVEC [3] it was 40%; with HUVEC [10] it was “Non-Toxic”; with HUVEC [11], “Non-Toxic”. Besides, the Activity in the series on HUVEC [4] is reported as 24%.

For `COc1cc(C2Oc3c(OC)cc4c(=O)c5ccccc5oc4c3OC2CO)ccc1O` (configuration not stated), the result in the series on HUVEC [1] (Homo sapiens), with HUVEC [2] (Homo sapiens), with HUVEC [3] (Homo sapiens) and with HUVEC [4] (Homo sapiens) was inactive.

Consider `COc1cc(-c2ccccc2)cc2c1C[C@@H](C(C)(C)O)O2`, for which the outcome in the series on HUVEC [1] (Homo sapiens), with HUVEC [2] (Homo sapiens), with HUVEC [3] (Homo sapiens) and in the series on HUVEC [4] (Homo sapiens) was inactive.

Take `O.O=P(O)(O)C(O)(Cn1ccnc1)P(=O)(O)O` [ZOLEDRONIC ACID]: the Activity in the series with HUVEC [2] is on record as 67%.
